Assay results from ChEMBL document CHEMBL1132401, “Glycosylation of fluoroquinolones through direct and oxygenated polymethylene linkages as a sugar-mediated active transport system for antimicrobials” (1999).

Key:
Enterococcus faecalis [1] = experiment: Minimum concentration required to prevent the growth of vancomycin resistant (VanA) Enterococcus faecalis strain A0401; assay type: functional
How it was run: (§1)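 Agar dilution susceptibility testing per NCCLS guidelines against resistant clinical isolates, with nonresistant ATCC stock strains run as controls. Plates were read at 19–24 h of incubation. MIC reported in µg/mL.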

[2] = test system: Staphylococcus epidermidis; experiment: Minimum concentration required to prevent the growth of multiply resistant Staphylococcus epidermidis (MRSE) coag.-neg. Staph. A0245; assay type: functional; how it was run: as §1
Enterococcus faecalis [3] = experiment: Minimum concentration required to prevent the growth of vancomycin resistant (VanA) Enterococcus faecalis strain A0402; assay type: functional; how it was run: as §1
Listeria monocytogenes [4] = experiment: Minimum concentration required to prevent the growth of Listeria monocytogenes strain A0182; assay type: functional
How it was run: (§2)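 Agar dilution susceptibility testing per NCCLS guidelines, covering clinical isolates (including resistant phenotypes) and nonresistant ATCC stock strains as controls. Plates read after 19–24 h of incubation. MIC reported in μg/mL.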

Staphylococcus aureus [5] = experiment: Minimum concentration required to prevent the growth of multiply resistant (MRSA) Staphylococcus aureus strain A0170; assay type: functional; how it was run: as §1
Staphylococcus aureus [6] = experiment: Minimum concentration required to prevent the growth of nonresistant stock strain Staphylococcus aureus 29213 from American Type Culture Collection (ATCC)
Enterococcus faecalis [7] = experiment: Minimum concentration required to prevent the growth of high level gentamicin and beta- lactamase resistant (HLGR, BLA+) Enterococcus faecalis strain A0089; assay type: functional; how it was run: as §1
Enterococcus faecalis [8] = experiment: Minimum concentration required to prevent the growth of vancomycin resistant (VanB) Enterococcus faecalis strain A1081; assay type: functional; how it was run: as §1
Staphylococcus aureus [9] = experiment: Minimum concentration required to prevent the growth of multiply resistant (MRSA) Staphylococcus aureus strain A0171; assay type: functional; how it was run: as §1
[10] = test system: Staphylococcus epidermidis; experiment: (§3) Minimum concentration required to prevent the growth of multiply resistant Staphylococcus epidermidis (MRSE) coag.-neg. Staph. A0244
Enterococcus faecium [11] = experiment: Minimum concentration required to prevent the growth of nonresistant stock strain Enterococcus faecium 19434 from American Type Culture Collection (ATCC); assay type: functional; how it was run: as §2
Enterococcus faecium [12] = experiment: Minimum concentration required to prevent the growth of vancomycin resistant (VanB) Enterococcus faecium strain A0803; assay type: functional; how it was run: as §1
Enterococcus faecium [13] = experiment: Minimum concentration required to prevent the growth of vancomycin resistant (VanB) Enterococcus faecium strain A1087; assay type: functional; how it was run: as §1
Klebsiella pneumoniae = experiment: Minimum concentration required to prevent the growth of cipro resistant (Cipro-I) Klebsiella pneumoniae strain AM; assay type: functional; how it was run: as §1
Listeria monocytogenes [14] = experiment: Minimum concentration required to prevent the growth of Listeria monocytogenes strain A0183; assay type: functional; how it was run: as §2
Enterococcus faecalis [15] = experiment: Minimum concentration required to prevent the growth of vancomycin resistant (VanB) Enterococcus faecalis strain A1079; assay type: functional; how it was run: as §1
Enterococcus faecalis [16] = experiment: Minimum concentration required to prevent the growth of high level gentamicin and beta- lactamase resistant (HLGR, BLA+) Enterococcus faecalis strain A0090; assay type: functional; how it was run: as §1
Enterococcus faecalis [17] = experiment: Minimum concentration required to prevent the growth of nonresistant stock strain Enterococcus faecalis 51299 from American Type Culture Collection (ATCC); assay type: functional; how it was run: as §1
Pseudomonas aeruginosa [18] = experiment: Minimum concentration required to prevent the growth of Pseudomonas aeruginosa strain 28245; assay type: functional; how it was run: as §2
[19] = test system: Staphylococcus epidermidis; experiment: as §3; assay type: functional; how it was run: as §1
Staphylococcus aureus [20] = experiment: Minimum concentration required to prevent the growth of nonresistant stock strain Staphylococcus aureus 29213 from American Type Culture Collection (ATCC); remark: listed apart in the source
Enterococcus faecalis [21] = experiment: Minimum concentration required to prevent the growth of nonresistant stock strain Enterococcus faecalis 29212 from American Type Culture Collection (ATCC); assay type: functional; how it was run: as §1
Escherichia coli [22] = experiment: Minimum concentration required to prevent the growth of nonresistant stock Escherichia coli strain 25922 from American Type Culture Collection (ATCC); assay type: functional; conditions: ATCC25922; how it was run: as §2
[23] = test system: Staphylococcus epidermidis; experiment: Minimum concentration required to prevent the growth of multiply resistant Staphylococcus epidermidis (MRSE) and cipro resistant (Cipro-R) coag.-neg. Staph. A0247; assay type: functional; how it was run: as §1
Escherichia coli [24] = experiment: Minimum concentration required to prevent the growth of cipro resistant (Cipro-R) Escherichia coli strain AA; assay type: functional; how it was run: as §2
Escherichia coli [25] = experiment: Minimum concentration required to prevent the growth of cipro resistant (Cipro-R) Escherichia coli strain A3529; assay type: functional; how it was run: as §2
Klebsiella oxytoca [26] = experiment: Minimum concentration required to prevent the growth of cipro resistant (Cipro-I) Klebsiella oxytoca strain A3530; assay type: functional; how it was run: as §1
Enterococcus faecium [27] = experiment: Minimum concentration required to prevent the growth of vancomycin resistant (VanA) Enterococcus faecium strain A1745; assay type: functional; how it was run: as §1
[28] = test system: Staphylococcus epidermidis; experiment: Minimum concentration required to prevent the growth of multiply resistant Staphylococcus epidermidis (MRSE) and cipro resistant (Cipro-R) coag.-neg. Staph. A0248; assay type: functional; how it was run: as §1
Staphylococcus aureus [29] = experiment: Minimum concentration required to prevent the growth of multiply resistant (MRSA) and cipro resistant (Cipro-R) Staphylococcus aureus strain A2800; assay type: functional; how it was run: as §1
Pseudomonas aeruginosa [30] = experiment: Minimum concentration required to prevent the growth of Pseudomonas aeruginosa strain 28215; assay type: functional; how it was run: as §2
Staphylococcus aureus [31] = experiment: Minimum concentration required to prevent the growth of multiply resistant (MRSA) and cipro resistant (Cipro-R) Staphylococcus aureus strain A2043; assay type: functional; how it was run: as §1
Escherichia coli [32] = experiment: Minimum concentration required to prevent the growth of cipro resistant (Cipro-R) Escherichia coli strain A3228; assay type: functional; how it was run: as §2
Klebsiella oxytoca [33] = experiment: Minimum concentration required to prevent the growth of cipro resistant (Cipro-R) Klebsiella oxytoca strain A3530
Enterococcus faecium [34] = experiment: Minimum concentration required to prevent the growth of vancomycin resistant (VanA) Enterococcus faecium strain A2320; assay type: functional; how it was run: as §1
[35] = test system: Staphylococcus epidermidis; experiment: Minimum concentration required to prevent the growth of multiply resistant Staphylococcus epidermidis (MRSE) and cipro resistant (Cipro-R) coag.-neg. Staph. A0247
Klebsiella oxytoca [36] = experiment: Minimum concentration required to prevent the growth of cipro resistant (Cipro-R) Klebsiella oxytoca strain A3530; remark: listed apart in the source
[37] = Enterococcus faecalis, read-out: MIC
[38] = Staphylococcus epidermidis, read-out: MIC
[39] = Listeria monocytogenes, read-out: MIC
[40] = Staphylococcus aureus, read-out: MIC
[41] = Enterococcus faecium, read-out: MIC
[42] = Klebsiella pneumoniae, read-out: MIC
[43] = Pseudomonas aeruginosa, read-out: MIC
[44] = Escherichia coli, read-out: MIC

Measured: MIC

Cl.O=C(O)c1cn(C2CC2)c2cc(N3CCNCC3)c(F)cc2c1=O [CIPROFLOXACIN HYDROCHLORIDE]
1 µg/mL: Enterococcus faecalis [1] | Enterococcus faecalis [3]; [37] | Listeria monocytogenes [4] | Listeria monocytogenes [4]; [39] | Enterococcus faecalis [7] | [10] | Listeria monocytogenes [14] | Listeria monocytogenes [14]; [39] | Enterococcus faecalis [15] | Enterococcus faecalis [16] | Enterococcus faecalis [17]; [37] | Pseudomonas aeruginosa [18]; [43] | [19] | Enterococcus faecalis [21]
0.5 µg/mL: [2] | [2]; [38] | Staphylococcus aureus [5] | Staphylococcus aureus [6] | Enterococcus faecalis [8] | Enterococcus faecalis [8]; [37] | Staphylococcus aureus [9] | Staphylococcus aureus [9]; [40] | Staphylococcus aureus [20]
8 µg/mL: Enterococcus faecium [11] | Enterococcus faecium [11]; [41]
2 µg/mL: Enterococcus faecalis [1]; [37] | Enterococcus faecalis [7]; [37] | Enterococcus faecium [12] | Enterococcus faecium [12]; [41] | Klebsiella pneumoniae | Klebsiella pneumoniae; [42]
0.25 µg/mL: Staphylococcus aureus [5]; [40]
4 µg/mL: Enterococcus faecium [13] | Enterococcus faecium [13]; [41]

O=C(O)c1cn(C2CC2)c2cc(N3CCN(C4OC(CO)C(O)C(O)C4O)CC3)c(F)cc2c1=O (stereo in doubt; form 3)
0.5 µg/mL: [2] | Staphylococcus aureus [5] | Staphylococcus aureus [9] | Pseudomonas aeruginosa [30]
1 µg/mL: Enterococcus faecalis [8] | [19]
4 µg/mL: Enterococcus faecium [12] | Enterococcus faecium [13] | Klebsiella pneumoniae | Pseudomonas aeruginosa [18]
2 µg/mL: Listeria monocytogenes [4] | Listeria monocytogenes [14]
< 0.03 µg/mL: Escherichia coli [22]
32 µg/mL: Escherichia coli [25]
8 µg/mL: Escherichia coli [24] | Klebsiella oxytoca [26] | Enterococcus faecium [11]
> 32 µg/mL: [23] | Enterococcus faecium [27] | [28] | Staphylococcus aureus [29] | Staphylococcus aureus [31] | Escherichia coli [32]

O=C(O)c1cn(C2CC2)c2cc(N3CCN(C4OC(CO)C(O)C(O)C4O)CC3)c(F)cc2c1=O (stereo in doubt; form 1)
0.25 µg/mL: Pseudomonas aeruginosa [30]; [43]
< 0.03 µg/mL: Escherichia coli [22]
> 32 µg/mL: [23] | Enterococcus faecium [27] | [28] | Staphylococcus aureus [29] | Staphylococcus aureus [31] | Escherichia coli [32] | Enterococcus faecium [34]
8 µg/mL: Klebsiella oxytoca [33] | Escherichia coli [24]; [44] | Enterococcus faecium [11]; [41]
4 µg/mL: Enterococcus faecium [12]; [41] | Enterococcus faecium [13]; [41]
2 µg/mL: Enterococcus faecalis [1]; [37] | Enterococcus faecalis [3]; [37] | Listeria monocytogenes [4]; [39] | Enterococcus faecalis [7]; [37] | Klebsiella pneumoniae; [42] | Listeria monocytogenes [14]; [39]
0.5 µg/mL: [2]; [38] | Staphylococcus aureus [5]; [40] | Enterococcus faecalis [8]; [37] | Staphylococcus aureus [9]; [40] | Enterococcus faecalis [17]; [37]
1 µg/mL: Enterococcus faecalis [15] | Enterococcus faecalis [16] | Pseudomonas aeruginosa [18] | [19]; [38] | Enterococcus faecalis [21]
32 µg/mL: Escherichia coli [25]; [44]

O=C(O)c1cn(C2CC2)c2cc(N3CCN(C4OC(CO)C(O)C(O)C4O)CC3)c(F)cc2c1=O (stereo in doubt; form 2)
> 32 µg/mL: Enterococcus faecium [27]
1 µg/mL: Enterococcus faecalis [3] | Enterococcus faecalis [7] | Enterococcus faecalis [17] | [19]
2 µg/mL: Enterococcus faecalis [1] | Listeria monocytogenes [4] | Enterococcus faecium [12] | Klebsiella pneumoniae | Listeria monocytogenes [14]
32 µg/mL: Escherichia coli [25]
8 µg/mL: Escherichia coli [24] | Klebsiella oxytoca [26] | Enterococcus faecium [11]
0.5 µg/mL: [2] | Staphylococcus aureus [5] | Enterococcus faecalis [8] | Staphylococcus aureus [9] | Pseudomonas aeruginosa [30]
4 µg/mL: Pseudomonas aeruginosa [18]

O=C(O)c1cn(C2CC2)c2cc(N3CCN(CCCO[C@@H]4O[C@@H](CO)[C@@H](O)[C@H](O)[C@@H]4O)CC3)c(F)cc2c1=O
4 µg/mL: [2] | Staphylococcus aureus [5] | Staphylococcus aureus [6] | Enterococcus faecalis [8]; [37] | Staphylococcus aureus [9] | Pseudomonas aeruginosa [30] | Enterococcus faecalis [16]
8 µg/mL: Enterococcus faecalis [1]; [37] | Enterococcus faecalis [3]; [37] | Listeria monocytogenes [4] | Enterococcus faecalis [7]; [37] | Listeria monocytogenes [14] | Enterococcus faecalis [15] | Enterococcus faecalis [17]; [37] | [19] | Enterococcus faecalis [21]
16 µg/mL: Enterococcus faecium [12]; [41] | Klebsiella pneumoniae
> 32 µg/mL: [35] | Escherichia coli [24] | Escherichia coli [25] | [28] | Staphylococcus aureus [29] | Enterococcus faecium [11]; [41] | Staphylococcus aureus [31] | Klebsiella oxytoca [36] | Escherichia coli [32]
32 µg/mL: Enterococcus faecium [13]; [41] | Pseudomonas aeruginosa [18]
0.12 µg/mL: Escherichia coli [22]
